Laboratory results as given in ChEMBL document CHEMBL1124553, “Brain-specific chemical delivery systems for beta-lactam antibiotics. In vitro and in vivo studies of some dihydropyridine and dihydroisoquinoline derivatives of benzylpenicillin in rats” (J Med Chem, 1989).

Experiments:
[1] = Half-life for disappearance of compound from rabbit 10% brain homogenate; type: ADME, Oryctolagus cuniculus
How it was run: (§1)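 Freshly collected whole blood, or 10% w/v brain homogenate in pH 7.4 phosphate buffer (ionic strength 0.15), was prewarmed to 37 °C. Compound was spiked from an 8 mM DMSO stock to 40 µM final. Timed samples were quenched in 8% DMSO/acetonitrile, centrifuged, filtered and analyzed by reversed-phase C8 HPLC with UV detection. K came from linear regression of log peak height versus time, with t1/2 derived from it. Values are mean ± SE of three determinations in different animal samples.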

[2] = Half-life for disappearance of compound from rat 10% brain homogenate; type: ADME; how it was run: as §1
[3] = organism: Oryctolagus cuniculus; assay: Pseudo first-order rate constant (K) for disappearance of compound from rabbit 10% brain homogenate; type: ADME
How it was run: (§2)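 Freshly collected whole blood (rat trunk blood; rabbit) or 10% w/v brain homogenate made in pH 7.4 phosphate buffer (μ = 0.15), prewarmed to 37 °C. Compound added from 8 mM DMSO stock to a final 40 μM. Timed 0.3 mL samples were quenched in 8% DMSO/acetonitrile, centrifuged, filtered and analysed by reversed-phase C8 HPLC-UV. K came from linear regression of log peak height versus time; n=3 animal samples.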

[4] = organism: Rattus norvegicus; assay: Pseudo first-order rate constant (K) for disappearance of compound from rat 10% brain homogenate; type: ADME; how it was run: as §2
[5] = Half-life for disappearance of compound from dog whole blood; type: ADME, organism-based, Canis lupus familiaris; how it was run: as §1
[6] = Half-life for disappearance of compound from human whole blood; type: ADME, organism-based; how it was run: as §1
[7] = Half-life for disappearance of compound from rabbit whole blood; type: ADME, organism-based, Oryctolagus cuniculus; how it was run: as §1
[8] = organism: Rattus norvegicus; assay: Half-life for disappearance of compound from rat whole blood; Compound was unstable; type: ADME, organism-based; conditions: in vitro; how it was run: as §1
[9] = organism: Rattus norvegicus; assay: Pseudo first-order rate constant (K) for disappearance of compound from rat whole blood; Compound was unstable; type: ADME, organism-based; how it was run: as §2
[10] = organism: Canis familiaris; assay: Pseudo first-order rate constant (K) for disappearance of compound from dog whole blood; type: ADME, organism-based, Canis lupus familiaris; how it was run: as §1
[11] = organism: Homo sapiens; assay: Pseudo first-order rate constant (K) for disappearance of compound from human whole blood; type: ADME, organism-based; how it was run: as §1
[12] = organism: Oryctolagus cuniculus; assay: Pseudo first-order rate constant (K) for disappearance of compound from rabbit whole blood; type: ADME, organism-based; how it was run: as §2
[13] = test system: Rattus norvegicus; assay: Concentration of compound in rat kidney after intravenous injection of 20 mg/kg benzyl-penicillin after 1 min; type: functional, organism-based; design: dose 20 mg/kg
How it was run: (§3)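 Male Sprague-Dawley rats (200-250 g), conscious, received 60 µmol/kg (equimolar to 20 mg/kg benzylpenicillin) by tail-vein injection. Benzylpenicillin K was given in water/ethanol/propylene glycol, and the delivery systems in ethanol:propylene glycol 7:3, at 20 mg/mL. Rats were decapitated at set times (4-6 per point), with trunk blood heparinized and brain, kidney, liver and lung frozen. Benzylpenicillin was measured by disk microbioassay (Bacillus subtilis ATCC 6633) after >5-volume sterile-water dilution or homogenization, against matrix calibration curves; assay limit 0.05 µg/mL.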

[14] = test system: Rattus norvegicus; assay: Concentration of compound in rat kidney after intravenous injection of 20 mg/kg benzyl-penicillin after 20 min; type: functional, organism-based; design: dose 20 mg/kg; how it was run: as §3
[15] = test system: Rattus norvegicus; assay: Concentration of compound in rat kidney after intravenous injection of 20 mg/kg benzyl-penicillin after 3 min; type: functional, organism-based; design: dose 20 mg/kg; how it was run: as §3
[16] = test system: Rattus norvegicus; assay: Concentration of compound in rat kidney after intravenous injection of 20 mg/kg benzyl-penicillin after 40 min; type: functional, organism-based; design: dose 20 mg/kg; how it was run: as §3
[17] = test system: Rattus norvegicus; assay: Concentration of compound in rat kidney after intravenous injection of 20 mg/kg benzyl-penicillin after 5 min; type: functional, organism-based; design: dose 20 mg/kg; how it was run: as §3
[18] = test system: Rattus norvegicus; assay: Concentration of compound in rat kidney after intravenous injection of 20 mg/kg benzyl-penicillin after 60 min; type: functional, organism-based; design: dose 20 mg/kg; how it was run: as §3
[19] = test system: Rattus norvegicus; assay: Concentration of compound in rat kidney after intravenous injection of 20 mg/kg benzyl-penicillin after 10 min; type: functional, organism-based; design: dose 20 mg/kg; how it was run: as §3
[20] = test system: Rattus norvegicus; assay: Concentration of compound in rat liver after intravenous injection of 20 mg/kg benzyl-penicillin after 1 min; type: functional, organism-based; design: dose 20 mg/kg; how it was run: as §3
[21] = test system: Rattus norvegicus; assay: Concentration of compound in rat liver after intravenous injection of 20 mg/kg benzyl-penicillin after 10 min; type: functional, organism-based; design: dose 20 mg/kg; how it was run: as §3
[22] = test system: Rattus norvegicus; assay: Concentration of compound in rat liver after intravenous injection of 20 mg/kg benzyl-penicillin after 20 min; type: functional, organism-based; design: dose 20 mg/kg; how it was run: as §3
[23] = test system: Rattus norvegicus; assay: Concentration of compound in rat liver after intravenous injection of 20 mg/kg benzyl-penicillin after 3 min; type: functional, organism-based; design: dose 20 mg/kg; how it was run: as §3
[24] = test system: Rattus norvegicus; assay: Concentration of compound in rat liver after intravenous injection of 20 mg/kg benzyl-penicillin after 40 min; type: functional, organism-based; design: dose 20 mg/kg; how it was run: as §3
[25] = test system: Rattus norvegicus; assay: Concentration of compound in rat liver after intravenous injection of 20 mg/kg benzyl-penicillin after 5 min; type: functional, organism-based; design: dose 20 mg/kg; how it was run: as §3
[26] = test system: Rattus norvegicus; assay: Concentration of compound in rat blood after intravenous injection of 20 mg/kg benzyl-penicillin after 1 min; type: functional, organism-based; design: dose 20 mg/kg; how it was run: as §3
[27] = test system: Rattus norvegicus; assay: Concentration of compound in rat blood after intravenous injection of 20 mg/kg benzyl-penicillin after 10 min; type: functional, organism-based; design: dose 20 mg/kg; how it was run: as §3
[28] = test system: Rattus norvegicus; assay: Concentration of compound in rat blood after intravenous injection of 20 mg/kg benzyl-penicillin after 20 min; type: functional, organism-based; design: dose 20 mg/kg; how it was run: as §3
[29] = test system: Rattus norvegicus; assay: Concentration of compound in rat blood after intravenous injection of 20 mg/kg benzyl-penicillin after 3 min; type: functional, organism-based; design: dose 20 mg/kg; how it was run: as §3
[30] = test system: Rattus norvegicus; assay: Concentration of compound in rat blood after intravenous injection of 20 mg/kg benzyl-penicillin after 40 min; type: functional, organism-based; design: dose 20 mg/kg; how it was run: as §3
[31] = test system: Rattus norvegicus; assay: Concentration of compound in rat blood after intravenous injection of 20 mg/kg benzyl-penicillin after 5 min; type: functional, organism-based; design: dose 20 mg/kg; how it was run: as §3
[32] = test system: Rattus norvegicus; assay: Concentration of compound in rat blood after intravenous injection of 20 mg/kg benzyl-penicillin after 60 min; type: functional, organism-based; design: dose 20 mg/kg; how it was run: as §3
[33] = test system: Rattus norvegicus; assay: Concentration of compound in rat brain after intravenous injection of 20 mg/kg benzyl-penicillin after 1 min; type: functional, organism-based; design: dose 20 mg/kg; how it was run: as §3
[34] = test system: Rattus norvegicus; assay: Concentration of compound in rat brain after intravenous injection of 20 mg/kg benzyl-penicillin after 10 min; type: functional, organism-based; design: dose 20 mg/kg; how it was run: as §3
[35] = test system: Rattus norvegicus; assay: Concentration of compound in rat brain after intravenous injection of 20 mg/kg benzyl-penicillin after 20 min; type: functional, organism-based; design: dose 20 mg/kg; how it was run: as §3
[36] = test system: Rattus norvegicus; assay: Concentration of compound in rat brain after intravenous injection of 20 mg/kg benzyl-penicillin after 3 min; type: functional, organism-based; design: dose 20 mg/kg; how it was run: as §3
[37] = test system: Rattus norvegicus; assay: Concentration of compound in rat brain after intravenous injection of 20 mg/kg benzyl-penicillin after 40 min; type: functional, organism-based; design: dose 20 mg/kg; how it was run: as §3
[38] = test system: Rattus norvegicus; assay: Concentration of compound in rat brain after intravenous injection of 20 mg/kg benzyl-penicillin after 5 min; type: functional, organism-based; design: dose 20 mg/kg; how it was run: as §3
[39] = test system: Rattus norvegicus; assay: Concentration of compound in rat liver after intravenous injection of 20 mg/kg benzyl-penicillin after 60 min; type: functional, organism-based; design: dose 20 mg/kg; how it was run: as §3
[40] = test system: Rattus norvegicus; assay: Concentration of compound in rat lung after intravenous injection of 20 mg/kg benzyl-penicillin after 1 min; type: functional, organism-based; design: dose 20 mg/kg; how it was run: as §3
[41] = test system: Rattus norvegicus; assay: Concentration of compound in rat lung after intravenous injection of 20 mg/kg benzyl-penicillin after 10 min; type: functional, organism-based; design: dose 20 mg/kg; how it was run: as §3
[42] = test system: Rattus norvegicus; assay: Concentration of compound in rat lung after intravenous injection of 20 mg/kg benzyl-penicillin after 20 min; type: functional, organism-based; design: dose 20 mg/kg; how it was run: as §3
[43] = test system: Rattus norvegicus; assay: Concentration of compound in rat lung after intravenous injection of 20 mg/kg benzyl-penicillin after 3 min; type: functional, organism-based; design: dose 20 mg/kg; how it was run: as §3
[44] = test system: Rattus norvegicus; assay: Concentration of compound in rat lung after intravenous injection of 20 mg/kg benzyl-penicillin after 40 min; type: functional, organism-based; design: dose 20 mg/kg; how it was run: as §3
[45] = test system: Rattus norvegicus; assay: Concentration of compound in rat lung after intravenous injection of 20 mg/kg benzyl-penicillin after 5 min; type: functional, organism-based; design: dose 20 mg/kg; how it was run: as §3
[46] = test system: Rattus norvegicus; assay: Concentration of compound in rat lung after intravenous injection of 20 mg/kg benzyl-penicillin after 60 min; type: functional, organism-based; design: dose 20 mg/kg; how it was run: as §3
[47] = test system: Rattus norvegicus; assay: Concentration of compound in rat brain after intravenous injection of 20 mg/kg benzyl-penicillin after 60 min; type: functional, organism-based; design: dose 20 mg/kg; how it was run: as §3
[48] = Half-life for disappearance of compound from rat whole blood; type: ADME, organism-based; how it was run: as §1
[49] = Pseudo first-order rate constant (K) for disappearance of compound from rat whole blood; type: ADME, tissue-based; how it was run: as §2

C[n+]1cccc(C(=O)OCOC(=O)C2N3C(=O)C(NC(=O)Cc4ccccc4)C3SC2(C)C)c1.[I-] (stereo not drawn)
half-life [1]: 0.5 min
half-life [2]: 0.6 min
K [3]: 1.366 min⁻¹
K [4]: 0.949 min⁻¹

CN1C=CCC(C(=O)OCCOC(=O)C2N3C(=O)C(NC(=O)Cc4ccccc4)C3SC2(C)C)=C1 (stereo not drawn)
half-life [5]: 4.1 min
half-life [6]: 16.2 min
half-life [1]: 4 min
half-life [7]: 0.8 min
half-life [2]: 2.4 min
T1/2 [8]: Unstable
K [9]: Unstable
K [10]: 0.168 min⁻¹
K [11]: 0.043 min⁻¹
K [3]: 0.174 min⁻¹
K [12]: 0.903 min⁻¹
K [4]: 0.296 min⁻¹
Concentration [13]: 37.9 µg/mL
Concentration [14]: 10.3 µg/mL
Concentration [15]: 56.4 µg/mL
Concentration [16]: 3.4 µg/mL
Concentration [17]: 54.6 µg/mL
Concentration [18]: 2.1 µg/mL
Concentration [19]: 30.3 µg/mL
Concentration [20]: 11.1 µg/mL
Concentration [21]: 11.4 µg/mL
Concentration [22]: 4.7 µg/mL
Concentration [23]: 10.9 µg/mL
Concentration [24]: 1.5 µg/mL
Concentration [25]: 12.6 µg/mL
Concentration [26]: 22.7 µg/mL
Concentration [27]: 5.6 µg/mL
Concentration [28]: 1.9 µg/mL
Concentration [29]: 9 µg/mL
Concentration [30]: 0.7 µg/mL
Concentration [31]: 10.7 µg/mL
Concentration [32]: 0.3 µg/mL
Concentration [33]: 8.8 µg/mL
Concentration [34]: 3.9 µg/mL
Concentration [35]: 2.4 µg/mL
Concentration [36]: 3.5 µg/mL
Concentration [37]: 1.1 µg/mL
Concentration [38]: 3.7 µg/mL
Concentration [39]: 0.6 µg/mL
Concentration [40]: 37.7 µg/mL
Concentration [41]: 24.5 µg/mL
Concentration [42]: 7.2 µg/mL
Concentration [43]: 32.4 µg/mL
Concentration [44]: 5 µg/mL
Concentration [45]: 31.2 µg/mL
Concentration [46]: 2.8 µg/mL
Concentration [47]: 0.7 µg/mL

C[n+]1cccc(C(=O)OCCOC(=O)C2N3C(=O)C(NC(=O)Cc4ccccc4)C3SC2(C)C)c1.[I-] (stereo not drawn)
half-life [5]: 11.5 min
half-life [6]: 6.7 min
half-life [1]: 16.7 min
half-life [7]: 2 min
half-life [2]: 28.2 min
half-life [48]: 1.6 min
K [10]: 0.061 min⁻¹
K [11]: 0.105 min⁻¹
K [3]: 0.043 min⁻¹
K [12]: 0.33 min⁻¹
K [4]: 0.025 min⁻¹
K [49]: 0.435 min⁻¹
